Test results from ChEMBL document CHEMBL2434872, “Modulation of A2B adenosine receptor by 1-Benzyl-3-ketoindole derivatives” (Eur J Med Chem, 2013).
Active and inactive are the calls of the source. The calls are words filed in the database; no cut-off is given here.

Columns and labels:
[1] = target: Adenosine receptor A2a (Homo sapiens, UniProt P29274); test: Displacement of [3H]NECA from human adenosine A2A receptor expressed in CHO cell membrane after 90 mins; format: cell membranes
[2] = target: T1, Adenosine receptor A3 (Homo sapiens, UniProt P0DMS8); test: Displacement of [125I]AB-MECA from human adenosine A3 receptor expressed in CHO cell membrane after 90 mins; format: cell membranes
T1 sequence (P0DMS8 whole entry): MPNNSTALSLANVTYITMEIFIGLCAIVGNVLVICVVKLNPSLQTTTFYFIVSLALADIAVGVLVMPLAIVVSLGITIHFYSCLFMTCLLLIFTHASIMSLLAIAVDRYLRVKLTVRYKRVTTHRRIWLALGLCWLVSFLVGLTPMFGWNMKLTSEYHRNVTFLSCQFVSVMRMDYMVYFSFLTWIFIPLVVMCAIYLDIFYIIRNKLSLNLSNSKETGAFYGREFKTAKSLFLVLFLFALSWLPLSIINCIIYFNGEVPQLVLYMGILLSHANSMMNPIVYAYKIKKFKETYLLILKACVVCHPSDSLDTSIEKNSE

[3] = target: T2, Adenosine receptor A1 (Homo sapiens, UniProt P30542); test: Displacement of [3H]DPCPX from human adenosine A1 receptor expressed in CHO cell membrane after 180 mins; format: cell membranes
T2 sequence (P30542 whole entry): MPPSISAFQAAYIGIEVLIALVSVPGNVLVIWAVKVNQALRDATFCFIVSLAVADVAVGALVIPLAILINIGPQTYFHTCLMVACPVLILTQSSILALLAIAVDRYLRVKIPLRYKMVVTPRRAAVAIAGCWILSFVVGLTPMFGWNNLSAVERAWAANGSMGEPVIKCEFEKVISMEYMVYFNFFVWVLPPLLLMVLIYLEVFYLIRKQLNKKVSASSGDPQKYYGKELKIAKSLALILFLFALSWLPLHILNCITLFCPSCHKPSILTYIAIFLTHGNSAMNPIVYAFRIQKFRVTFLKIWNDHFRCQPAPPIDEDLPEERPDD

[4] = target: T2, Adenosine receptor A1; test: (§1) Antagonist activity at human recombinant adenosine A1 receptor expressed in CHO cells assessed as inhibition of NECA-mediated reduction of intracellular [3H]-cAMP accumulation incubated for 15 mins prior to NECA induction measured after 30 mins by liquid scintillation spectrometric analysis in presence of forskolin; format: functional, cell-based
Outline: (§2)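 CHO cells stably expressing human A1 receptor were plated for 24 h, then preincubated 15 min at 37 °C in DMEM with ADA (1 U/mL) and Ro20-1724 (20 µM). Compound (1 nM–10 µM) was added for 15 min, then 10 nM NECA with 1 µM forskolin for 15 min. Lysis was in 0.4 N HCl. cAMP was measured by [3H]cAMP competition with bovine adrenal binding protein, as % of forskolin level. IC50 from ≥3 experiments, duplicates.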

[5] = target: T3, Adenosine receptor A1 (Homo sapiens) (UniProt P30542); test: as §1; format: functional, cell-based; outline: as §2
T3 sequence (whole entry): T2 sequence (P30542 whole entry)

[6] = system: CHO; test: Effect on cAMP production in adenosine receptor-deficient wild type CHO cells; format: functional, cell-based; settings: Cricetulus griseus

Sequence of Adenosine receptor A2a (P29274 whole entry): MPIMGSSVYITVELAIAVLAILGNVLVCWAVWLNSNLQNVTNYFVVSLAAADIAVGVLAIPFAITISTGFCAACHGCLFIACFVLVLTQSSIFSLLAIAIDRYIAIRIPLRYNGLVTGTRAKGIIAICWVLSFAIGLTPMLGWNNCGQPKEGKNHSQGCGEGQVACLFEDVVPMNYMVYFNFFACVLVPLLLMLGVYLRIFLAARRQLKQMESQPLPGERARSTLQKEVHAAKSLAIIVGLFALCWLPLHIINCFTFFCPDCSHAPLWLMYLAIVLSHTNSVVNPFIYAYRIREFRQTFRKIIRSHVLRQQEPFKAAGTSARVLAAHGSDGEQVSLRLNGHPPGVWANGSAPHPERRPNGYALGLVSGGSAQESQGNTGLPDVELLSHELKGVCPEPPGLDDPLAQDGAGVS

SMILES	Ki [1]	Ki [2]	Ki [3]	IC50 [4]	inhibition [5]	Activity [6]
O=C(C(=O)c1cn(Cc2ccccc2)c2ccccc12)c1ccco1	> 10 µM	> 1 µM	0.343 µM	0.291 µM	Dose-dependent effect	inactive
O=C(C(=O)c1cn(Cc2ccccc2)c2ccccc12)c1cccs1	> 10 µM	> 1 µM	> 10 µM			inactive
O=C(NCc1ccccc1)c1cn(Cc2ccccc2)c2ccccc12	> 10 µM	> 1 µM	> 10 µM			inactive
O=C(C(=O)c1cn(Cc2ccccc2)c2ccccc12)c1ccccc1	> 10 µM	> 1 µM	0.162 µM	0.404 µM	Dose-dependent effect	inactive
O=C(Nc1ccccc1)c1cn(Cc2ccccc2)c2ccccc12	> 10 µM	> 1 µM	> 10 µM			inactive
O=C(NCc1ccccc1)C(=O)c1cn(Cc2ccccc2)c2ccccc12						inactive
O=C(Nc1ccccc1)C(=O)c1cn(Cc2ccccc2)c2ccccc12	> 10 µM	> 1 µM	> 10 µM			inactive
